The record followed here is ChEMBL document CHEMBL4033671, “Synthesis and biological evaluation of N-(carbobenzyloxy)-l-phenylalanine and N-(carbobenzyloxy)-l-aspartic acid-β-benzyl ester derivatives as potent topoisomerase IIα inhibitors” (Bioorg Med Chem, 2017).

In one assay the test system is HeLa. Kind of assay: Antiproliferative activity against human HeLa cells after 48 hrs by MTT assay. It is filed as functional, cell-based. In outline: (§1)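 Cells seeded at 5×10⁴ per well, left 12 h, then exposed to serial dilutions (final 0, 5.0, 10.0, 20.0, 40.0, 80.0, 100.0 µM) for 48 h. MTT (5.0 mg/mL stock, 10 µL) added for 4 h, formazan dissolved in DMSO, absorbance read at 490 nm. Inhibition = (1−A_treatment/A_control)×100%; IC50 is the concentration giving 50% growth inhibition. Triplicate wells, at least three independent experiments, mean ± SD.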
In general terms: Tetrazolium assays rely on reduction of a dye to a coloured formazan, in cell work by metabolically active cells.

Another assay has as its system MGC-803. The assay is described as follows: Antiproliferative activity against human MGC803 cells after 48 hrs by MTT assay. It counts as functional, cell-based. To be noted: MGC-803, 48 h. An outline of the steps:
as §1

In the next assay the test system is MCF7. Kind of assay: Antiproliferative activity against human MCF7 cells after 48 hrs by MTT assay. To be noted: MCF7, 48 h. It is filed as functional, cell-based. An outline of the steps: as §1
The test system of a further assay is A549. The assay is described as follows: Antiproliferative activity against human A549 cells after 48 hrs by MTT assay. It counts as functional, cell-based. As to conditions: A549, 48 h. An outline of the steps: as §1
Assay [1] has as its target T1, DNA topoisomerase 1 (Homo sapiens) (UniProt P11387).
T1 sequence (whole entry): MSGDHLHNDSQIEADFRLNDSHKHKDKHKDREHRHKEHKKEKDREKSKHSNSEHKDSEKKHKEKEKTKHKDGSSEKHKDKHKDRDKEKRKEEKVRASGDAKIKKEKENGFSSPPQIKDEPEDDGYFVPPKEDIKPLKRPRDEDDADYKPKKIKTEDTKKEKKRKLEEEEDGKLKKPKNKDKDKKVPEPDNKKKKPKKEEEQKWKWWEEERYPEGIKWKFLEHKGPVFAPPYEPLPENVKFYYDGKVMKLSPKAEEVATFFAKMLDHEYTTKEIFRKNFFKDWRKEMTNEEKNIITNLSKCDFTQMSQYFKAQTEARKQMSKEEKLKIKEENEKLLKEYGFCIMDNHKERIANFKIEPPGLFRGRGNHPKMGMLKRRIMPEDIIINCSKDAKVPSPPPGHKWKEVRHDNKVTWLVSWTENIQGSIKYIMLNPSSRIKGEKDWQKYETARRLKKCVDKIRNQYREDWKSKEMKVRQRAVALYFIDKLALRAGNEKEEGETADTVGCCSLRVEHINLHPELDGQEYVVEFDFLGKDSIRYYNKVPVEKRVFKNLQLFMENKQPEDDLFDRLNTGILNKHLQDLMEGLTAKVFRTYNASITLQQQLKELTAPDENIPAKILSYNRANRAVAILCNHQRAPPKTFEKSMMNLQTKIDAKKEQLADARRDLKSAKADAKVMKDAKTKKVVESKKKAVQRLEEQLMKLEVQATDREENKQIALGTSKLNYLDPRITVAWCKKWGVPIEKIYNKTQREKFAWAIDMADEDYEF
Kind of assay: Inhibition of human recombinant topoisomerase-1 assessed as decrease in relaxation of supercoiled DNA pBR322 at 100 uM after 30 mins by ethidium bromide staining-based agarose gel electrophoresis relative to control. In outline:
(§2)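 Relaxation of 500 ng supercoiled pBR322 by 1 unit human topoisomerase I or IIα in reaction buffer, with or without compound (100 µM; 20 µM for selected compounds). Incubated 37 °C for 30 min, stopped with 0.77% SDS/77 mM EDTA. Products run on 1% agarose in TBE at 83 V for 60 min, stained 30 min in ethidium bromide (0.5 µg/mL), imaged under UV; percent inhibition recorded.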

Assay [2] addresses T1, DNA topoisomerase 1 (Homo sapiens). Kind of assay: Inhibition of human recombinant topoisomerase-1 assessed as decrease in relaxation of supercoiled DNA pBR322 at 20 uM after 30 mins by ethidium bromide staining-based agarose gel electrophoresis relative to control. In outline: as §2
Assay [3] concerns the target T2, DNA topoisomerase 2-alpha (Homo sapiens, UniProt P11388). Kind of assay: Inhibition of human recombinant topoisomerase-2alpha expressed in Escherichia coli assessed as decrease in relaxation of supercoiled DNA pBR322 at 100 uM after 30 mins by ethidium bromide staining-based agarose gel electrophoresis relative to control. In outline: as §2
Assay [4] deals with T2, DNA topoisomerase 2-alpha. The assay is described as follows: Inhibition of human recombinant topoisomerase-2alpha expressed in Escherichia coli assessed as decrease in relaxation of supercoiled DNA pBR322 at 20 uM after 30 mins by ethidium bromide staining-based agarose gel electrophoresis relative to control. In outline: as §2
For assay [5], the target named is T2, DNA topoisomerase 2-alpha. The assay is described as follows: Inhibition of human recombinant topoisomerase-2alpha expressed in Escherichia coli assessed as decrease in relaxation of supercoiled DNA pBR322 after 30 mins by ethidium bromide staining-based agarose gel electrophoresis. In outline: as §2

T2 sequence (P11388 whole entry): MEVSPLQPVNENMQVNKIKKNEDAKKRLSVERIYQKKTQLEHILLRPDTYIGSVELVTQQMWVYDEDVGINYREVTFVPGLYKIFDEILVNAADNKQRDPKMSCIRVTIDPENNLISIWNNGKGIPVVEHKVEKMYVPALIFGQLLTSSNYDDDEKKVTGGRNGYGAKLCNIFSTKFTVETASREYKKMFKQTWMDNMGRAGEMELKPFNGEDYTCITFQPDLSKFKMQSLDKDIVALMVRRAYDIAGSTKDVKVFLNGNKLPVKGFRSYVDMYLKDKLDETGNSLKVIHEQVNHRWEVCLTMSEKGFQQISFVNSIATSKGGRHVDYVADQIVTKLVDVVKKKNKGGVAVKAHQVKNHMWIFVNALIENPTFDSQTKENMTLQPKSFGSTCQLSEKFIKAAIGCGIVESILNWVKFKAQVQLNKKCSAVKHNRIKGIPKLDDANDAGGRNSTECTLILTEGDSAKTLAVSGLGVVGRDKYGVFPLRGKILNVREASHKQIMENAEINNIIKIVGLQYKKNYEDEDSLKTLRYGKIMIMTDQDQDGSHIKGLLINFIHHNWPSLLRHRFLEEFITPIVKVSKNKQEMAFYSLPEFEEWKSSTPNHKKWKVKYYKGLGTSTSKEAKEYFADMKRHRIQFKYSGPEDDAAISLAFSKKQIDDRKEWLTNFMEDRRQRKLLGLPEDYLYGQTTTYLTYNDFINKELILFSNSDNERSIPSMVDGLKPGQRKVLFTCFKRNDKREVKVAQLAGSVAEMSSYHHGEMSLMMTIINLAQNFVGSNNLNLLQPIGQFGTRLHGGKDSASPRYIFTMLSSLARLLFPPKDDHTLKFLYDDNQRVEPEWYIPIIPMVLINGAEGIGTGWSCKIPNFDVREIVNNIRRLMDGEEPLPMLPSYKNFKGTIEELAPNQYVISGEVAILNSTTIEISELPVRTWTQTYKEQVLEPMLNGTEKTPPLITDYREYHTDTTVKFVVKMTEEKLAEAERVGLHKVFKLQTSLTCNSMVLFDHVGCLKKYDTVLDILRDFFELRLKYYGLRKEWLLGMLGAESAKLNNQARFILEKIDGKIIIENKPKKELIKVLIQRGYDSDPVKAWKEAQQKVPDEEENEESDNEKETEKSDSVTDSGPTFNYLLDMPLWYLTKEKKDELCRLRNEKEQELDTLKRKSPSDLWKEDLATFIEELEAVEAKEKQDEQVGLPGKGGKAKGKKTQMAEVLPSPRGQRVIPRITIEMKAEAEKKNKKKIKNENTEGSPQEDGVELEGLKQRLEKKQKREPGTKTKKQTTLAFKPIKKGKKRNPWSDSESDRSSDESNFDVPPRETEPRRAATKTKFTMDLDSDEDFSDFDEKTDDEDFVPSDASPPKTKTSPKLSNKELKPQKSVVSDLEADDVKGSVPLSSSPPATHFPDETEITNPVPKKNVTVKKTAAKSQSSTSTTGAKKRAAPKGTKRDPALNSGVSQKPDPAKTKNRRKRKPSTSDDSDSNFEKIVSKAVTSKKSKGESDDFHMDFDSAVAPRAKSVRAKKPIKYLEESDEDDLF

With `COc1cc([C@@H]2c3cc4c(cc3[C@@H](O[C@@H]3O[C@@H]5CO[C@@H](C)O[C@H]5[C@H](O)[C@H]3O)[C@H]3COC(=O)[C@H]23)OCO4)cc(OC)c1O` [ETOPOSIDE], the IC50 in the assay on HeLa is 15.9 µM; with MGC-803, 20.9 µM; in the assay on MCF7 it was 24 µM; in the assay on A549, 19.8 µM.
Turning to `O=C(N[C@@H](Cc1ccccc1)C(=O)N[C@H](COC(=O)c1ccccc1)Cc1ccccc1)OCc1ccccc1`, the IC50 was found to be 30.2 µM in the assay with HeLa, 38.7 µM in the assay on MGC-803, 41.1 µM in the assay with MCF7 and 48.8 µM with A549. The inhibition in assay [1] was 29.5%; in assay [2], -0%; in assay [3], 75.7%; in [4], 25.6%.
`O=C(C[C@H](NC(=O)OCc1ccccc1)C(=O)N[C@H](COC(=O)c1ccccc1Cl)Cc1ccccc1)OCc1ccccc1`: the IC50 in the assay on HeLa, with MGC-803, with MCF7 and with A549 was over 50 µM in each case. In addition, the inhibition in assay [1] is -0%; in assay [3] it was 41.4%.
Turning to `CCC(=O)OC[C@H](Cc1ccccc1)NC(=O)[C@H](CC(=O)OCc1ccccc1)NC(=O)OCc1ccccc1`, the IC50 was 49.9 µM with HeLa, over 50 µM in the assay on MGC-803, 40.6 µM in the assay with MCF7 and over 50 µM in the assay on A549. The inhibition in [1] is 45.2%; in [2], -0%; in assay [3], 63.8%; in assay [4], 19.7%.
With `Cc1ccccc1C(=O)OC[C@H](Cc1ccccc1)NC(=O)[C@H](Cc1ccccc1)NC(=O)OCc1ccccc1`, the IC50 in the assay on HeLa was 39.4 µM; with MGC-803, 42.8 µM; with MCF7 it was 39.2 µM; in the assay with A549, over 50 µM. In addition, the inhibition in assay [1] came out at 7.3%; in assay [3], 62.8%; in [4], 42.1%.
As to `CC(=O)OC[C@H](Cc1ccccc1)NC(=O)[C@H](CC(=O)OCc1ccccc1)NC(=O)OCc1ccccc1`, the IC50 in the assay on HeLa was over 50 µM; with MGC-803, over 50 µM; in the assay on MCF7, 47.1 µM; in the assay on A549, over 50 µM. Further, the inhibition was 15% in assay [1], -0% in assay [2] and 6.7% in assay [3].
Take `O=C(C[C@H](NC(=O)OCc1ccccc1)C(=O)N[C@H](COC(=O)c1ccc(Cl)cc1)Cc1ccccc1)OCc1ccccc1`: the IC50 with HeLa came out at 17.6 µM; in the assay on MGC-803, 28.1 µM; in the assay on MCF7, 22.1 µM; in the assay with A549 it was 29.9 µM. Also, the results for the inhibition in assay [1], in [3] and in [4] were 9.5%, 92.9% and 51.2%, respectively.
As to `O=C(N[C@@H](Cc1ccccc1)C(=O)N[C@H](COC(=O)c1ccccc1Cl)Cc1ccccc1)OCc1ccccc1`, the IC50 in the assay with HeLa was over 50 µM; in the assay on MGC-803 it was 43.1 µM; in the assay on MCF7 it was 43 µM; with A549, over 50 µM. Besides, the results for the inhibition in [1] and in [3] were -0% and 4.1%, respectively.
With `CC[C@@]1(O)C(=O)OCc2c1cc1n(c2=O)Cc2cc3ccccc3nc2-1` [CAMPTOTHECIN], the IC50 was found to be 10.1 µM in the assay on HeLa, 9.45 µM in the assay on MGC-803, 28.7 µM in the assay on MCF7 and 13.6 µM in the assay with A549.
Consider `O=C(N[C@@H](Cc1ccccc1)C(=O)N[C@H](COC(=O)c1ccc(Cl)cc1)Cc1ccccc1)OCc1ccccc1`, for which the IC50 was determined as 22.6 µM with HeLa, 38.4 µM in the assay with MGC-803, 36.2 µM in the assay on MCF7 and 42.4 µM in the assay on A549. For the same molecule, the inhibition in assay [1] is -0%; in [3], 3.2%.
For `COc1ccc(C(=O)OC[C@H](Cc2ccccc2)NC(=O)[C@H](Cc2ccccc2)NC(=O)OCc2ccccc2)cc1OC`, the IC50 is 34.5 µM with HeLa, 40.3 µM in the assay with MGC-803, 41.5 µM in the assay on MCF7 and over 50 µM in the assay with A549. Besides, the inhibition in [1] came to 5.4%; in assay [3] it was 83.2%; in assay [4], 28.1%.
Consider `CCC(=O)OC[C@H](Cc1ccccc1)NC(=O)[C@H](Cc1ccccc1)NC(=O)OCc1ccccc1`, for which the IC50 with HeLa, with MGC-803, with MCF7 and in the assay with A549 was over 50 µM each time. Moreover, the inhibition in assay [1] was -0%; in [3] it was 86.1%; in assay [4], 45.6%.
Take `O=C(O)C[C@H](NC(=O)OCc1ccccc1)C(=O)O`: in assay [5], the IC50 is 27 µM.
Consider `Cc1ccccc1C(=O)OC[C@H](Cc1ccccc1)NC(=O)[C@H](CC(=O)OCc1ccccc1)NC(=O)OCc1ccccc1`, for which the IC50 with HeLa was 44.7 µM; in the assay on MGC-803 it was over 50 µM; in the assay with MCF7 it was 41.7 µM; in the assay on A549 it was over 50 µM. The inhibition in [1] is -0%; in assay [3] it was 28.2%.
As to `COc1ccc(C(=O)OC[C@H](Cc2ccccc2)NC(=O)[C@H](CC(=O)OCc2ccccc2)NC(=O)OCc2ccccc2)cc1OC`, the half-maximal inhibitory concentration (IC50) in the assay with HeLa was 39.6 µM; with MGC-803, 42.3 µM; with MCF7, 27.9 µM; in the assay with A549, 47.6 µM. Besides, the inhibition in [1] is 20.2%; in assay [2], -0%; in assay [3], 84.6%; in [4], 49.8%.
Consider `O=C(C[C@H](NC(=O)OCc1ccccc1)C(=O)N[C@H](COC(=O)c1ccccc1)Cc1ccccc1)OCc1ccccc1`, for which the IC50 was determined as 27.9 µM in the assay with HeLa, 32.5 µM in the assay on MGC-803, 40 µM in the assay with MCF7 and 46 µM in the assay with A549. Besides, the inhibition in [1] is -0%; in assay [3], 68.4%; in [4], 20.1%.

The term IC50 denotes the concentration that gives 50% inhibition. In general, inhibition refers to the change of the read-out against control, counted positive when it falls.
